Screening results deposited in PubChem BioAssay by Broad Institute.
ERp5 inh – blocks human ERp5 reductase activity on insulin | Q15084 | ERp5 insulin aggregation, absorbance 650 nm, 90 min | inhibition, % at 9.99 µM | hit rate 0.05% among 350,000 | AID 651711;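 active = mean replicate inhibition above about 25%, with every replicate also reaching it, limit read from the data, passing the limit was not always enough; inconclusive = only one of those two criteria met; inactive = neither criterion met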
DENV2 CPE rescue – protects cells from dengue virus 2 cytopathic effect. DENV2-infected cells, cytopathic effect rescue, plate reader. CPE inhibition, % at 9.99 µM. hit rate 1.7% among 350,000. AID 651640; in the data active = CPE inhibition above about 20%, passing the limit was not always enough; inconclusive = no clear call, values can overlap the other calls; tested in BHK-21 cells;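 also: 0% = median of neutral control wells and 100% = median of positive control wells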
F508del corr – CFTR F508del correction in bronchial cells. activity (quench increase), % at 7.58 µM. CFBE cells, YFP halide quenching; stimulated with forskolin plus potentiator P3; % fluorescence drop versus neutral controls. hit rate 0.36% among 350,000. AID 720511;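 active = mean added fluorescence quench of at least 8% versus neutral control, with both replicates also reaching 8%; inconclusive = only one of the mean or replicate conditions met; inactive = mean below 8% and not both replicates reaching 8%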;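 also: cells transiently co-express mutant CFTR-F508del with the halide-sensitive YFP; corrector assay measuring rescue of mutant channel to the surface after 24 h compound exposure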
Cneo AK release – Cryptococcus neoformans lysis via adenylate kinase release | C. neoformans lysis, adenylate kinase release luminescence, 4 h; normalised: neutral wells 0, clomiphene wells 100 | lysis activity, % at 15 µM | hit rate 0.2% among 360,000;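 active = mean lysis activity across replicates of at least 80%, whatever share of replicates individually reach that level; inactive = mean lysis activity below 80%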
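Test system: log-phase Cryptococcus neoformans yeast cells; Quantity: yeast cell density of 5 × 10^6 cells/mL; Buffer or medium: YPD; Doses: single compound concentration per well; Timing: 4 h at 37 °C static, read 1 h later; Measured by: AK luminescence; Read-out basis: lysis from increased AK signal; Control set: Clomiphene as positive control.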
PDI inh – inhibitors of human protein disulfide isomerase. P07237. PDI insulin aggregation turbidity, A650, 90 min. inhibition, % at 10 µM. hit rate 0.052% among 350,000. AID 588391;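 active = mean inhibition across replicates of 30% or more, whatever share of single replicates reach that level; inconclusive = mean inhibition below 30% while every single replicate reaches 30%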
Target sequence (P07237 whole entry, looked up): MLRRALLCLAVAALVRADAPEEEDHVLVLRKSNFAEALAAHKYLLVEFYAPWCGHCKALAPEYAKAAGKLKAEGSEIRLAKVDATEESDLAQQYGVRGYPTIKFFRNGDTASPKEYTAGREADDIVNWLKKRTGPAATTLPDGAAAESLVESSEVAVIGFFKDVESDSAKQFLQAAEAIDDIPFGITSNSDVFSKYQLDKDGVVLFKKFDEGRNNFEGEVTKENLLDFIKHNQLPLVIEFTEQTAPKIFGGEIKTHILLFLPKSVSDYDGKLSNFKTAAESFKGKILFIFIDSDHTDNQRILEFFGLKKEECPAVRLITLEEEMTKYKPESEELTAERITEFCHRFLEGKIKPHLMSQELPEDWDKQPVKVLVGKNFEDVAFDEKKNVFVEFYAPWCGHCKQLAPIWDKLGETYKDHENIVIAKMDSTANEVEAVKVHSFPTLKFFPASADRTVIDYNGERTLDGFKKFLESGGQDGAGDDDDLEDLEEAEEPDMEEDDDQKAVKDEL
C2C12 statin – suppressors of simvastatin-induced myotoxicity in C2C12 myotubes. ATP luminescence, 48 h; scaled: DMSO 0, geranylgeraniol control 100. rescue of ATP level, % at 7.49 µM. hit rate 0.78% among 330,000;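 active = mean ATP rescue above about 67%, or every replicate alone reaching that limit, limit read from the data, passing the limit was not always enough; inconclusive = no clear call, values can overlap the other calls; inactive = mean under the limit and some replicate under it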;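 also: myotubes were challenged with 10 µM simvastatin during compound exposure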
Starred values were filed as active, the others as inactive. Hits are enriched below; roughly 2.3% of the tested compounds scored in any of these assays.

Screening O=C1c2ccccc2C(Nc2ccc(F)c(Cl)c2)N1Cc1ccco1 (stereo not given) returned ERp5 inh -3.9, DENV2 CPE rescue 35.7*, F508del corr 0.6, Cneo AK release -0.9 and C2C12 statin 25.0.
Screening C[C@@H]1CN([C@H](C)CO)S(=O)(=O)c2ccc(C3=CCCCC3)cc2O[C@@H]1CN(C)S(=O)(=O)c1ccc(F)cc1 returned ERp5 inh 0.4, DENV2 CPE rescue 23.4*, F508del corr -3.7, Cneo AK release -2.8 and C2C12 statin -18.2.
`C[C@H](CO)N1C[C@H](C)[C@@H](CN(C)C(=O)Nc2ccc(C(F)(F)F)cc2)Oc2c(cccc2N(C)C)C1=O` gave ERp5 inh 4.9, DENV2 CPE rescue 2.6, F508del corr 0.2, Cneo AK release 0.4, PDI inh 14.5 and C2C12 statin -22.9.
C[C@@H]1CCCCO[C@@H](CN(C)C(=O)c2ccncc2)[C@H](C)CN([C@@H](C)CO)C(=O)c2cc(N(C)C)ccc2O1 was read as ERp5 inh 2.9, DENV2 CPE rescue 10.6, F508del corr 2.6, Cneo AK release 7.5 and C2C12 statin 14.2.
`C[n+]1c2cc(N)ccc2cc2ccc(N)cc21` gave ERp5 inh 0.1, DENV2 CPE rescue -1.0, F508del corr 61.5*, Cneo AK release -4.1, PDI inh -4.9 and C2C12 statin -96.4.
`C[C@H](CO)N1C[C@H](C)[C@@H](CN(C)C(=O)C2CCOCC2)Oc2ncc(C3=CCCC3)cc2C1=O` gave ERp5 inh 4.0, DENV2 CPE rescue -2.1, F508del corr 2.5, Cneo AK release -0.3 and C2C12 statin 5.4.
For c1cncc(CNc2ncnc3sc4c(c23)CCCC4)c1 the results were ERp5 inh 2.1, DENV2 CPE rescue 9.8, F508del corr 5.2 and PDI inh 16.1.
C[C@@H]1CN([C@@H](C)CO)C(=O)c2cc(NC(=O)Nc3cccc4ccccc34)ccc2O[C@@H]1CN(C)CC1CCCCC1 was read as ERp5 inh 5.0, DENV2 CPE rescue 9.0, F508del corr -1.7, Cneo AK release 4.3 and C2C12 statin -11.4.
`Nc1ccc2ccccc2c1C(=O)c1ccccc1` gave ERp5 inh -1.3, DENV2 CPE rescue 57.0*, F508del corr -0.3, Cneo AK release 0.7, PDI inh 8.5 and C2C12 statin 9.0.
Screening Cn1cnc(CCNC(=O)C[C@@H]2CC[C@@H]3[C@H](COC[C@@H](O)CN3C(=O)Nc3ccc(F)cc3)O2)c1 returned ERp5 inh -0.1, DENV2 CPE rescue -1.5, F508del corr -2.3, Cneo AK release 10.7 and C2C12 statin 2.5.
O=C(NC[C@H]1[C@@H](c2ccccc2)[C@@H](CO)N1C(=O)C1CCC1)NC1CCCC1 was read as DENV2 CPE rescue 19.3, F508del corr 2.8, Cneo AK release 97.4* and C2C12 statin 9.5.
`CCC(=O)N1CC2(C1)[C@@H](c1ccccc1)[C@@H](CO)N2Cc1ccccc1F` gave ERp5 inh 0.5, DENV2 CPE rescue 23.7* and F508del corr 1.9.
`O=C(NC[C@H]1[C@H](c2ccccc2)[C@@H](CO)N1Cc1cccnc1)c1ccccn1` gave ERp5 inh 1.2, DENV2 CPE rescue 37.9*, F508del corr 1.9, Cneo AK release 75.0 and C2C12 statin 3.7.
For CC(=O)Nc1ccc2c(c1)C(=O)N(C)[C@@H]1CC[C@H](CC(=O)NC3CCCCC3)O[C@H]1CO2 the results were DENV2 CPE rescue -4.1, F508del corr -0.9, Cneo AK release -1.6 and C2C12 statin 14.8.
Screening O=C(COC(=O)COc1ccccc1)Nc1ncc([N+](=O)[O-])s1 returned ERp5 inh 6.0, DENV2 CPE rescue -1.9, F508del corr 4.6, PDI inh -10.7 and C2C12 statin 10.2.
`Cc1cc(C)c(N=C2CCCN2Cc2ccccc2)c(C#N)c1` gave Cneo AK release -2.1, PDI inh -15.9 and C2C12 statin 84.4*.
CC1CC(C)(C)N2C(=O)C3(Nc4ccccc4S3)c3cccc1c32 (stereo not given) was read as Cneo AK release 22.0, PDI inh 3.6 and C2C12 statin 29.1.
`O=C(C[C@@H]1C=C[C@@H](NS(=O)(=O)c2ccc(F)cc2)[C@H](CO)O1)NCc1ccccc1F` gave ERp5 inh -2.2, DENV2 CPE rescue 14.5 and F508del corr 1.3.
For Cc1ccc(S(=O)(=O)N(C)C[C@H]2Oc3ccc(NC(=O)Cc4ccccc4)cc3C(=O)N([C@H](C)CO)C[C@@H]2C)cc1 the results were ERp5 inh 0.1, DENV2 CPE rescue 66.2*, F508del corr -0.4, Cneo AK release -3.4 and C2C12 statin 0.4.
Screening CN1C(=O)c2cc(NC(=O)c3cccs3)ccc2OC[C@H]2O[C@H](CC(=O)NCCN3CCCCC3)CC[C@H]21 returned ERp5 inh 2.0, DENV2 CPE rescue 4.2, F508del corr 2.4, Cneo AK release 63.5 and C2C12 statin -11.7.
For CCC(=O)N1CC(=O)N2[C@H](C1)[C@H](c1ccc(-c3cccnc3)cc1)[C@@H]2CO the results were ERp5 inh 2.9, DENV2 CPE rescue 16.3 and F508del corr -0.5.
Screening CC(C)(C)NC(=O)C(c1ccncc1)n1c(=O)c(-c2ccco2)nc2ccccc21 (stereo not given) returned ERp5 inh 1.4, DENV2 CPE rescue 30.6* and F508del corr -2.0.
`CO[C@@H]1CN(C)C(=O)c2ccc(NC(=O)C3CCCCC3)cc2OC[C@@H](C)N(Cc2cccnc2)C[C@H]1C` gave ERp5 inh 6.0, DENV2 CPE rescue 17.9, F508del corr 2.8, Cneo AK release -3.5 and C2C12 statin 7.7.
`C[C@H]1CN([C@@H](C)CO)C(=O)c2cc(N(C)C)ccc2O[C@@H]1CN(C)C(=O)Nc1ccc(C(F)(F)F)cc1` gave ERp5 inh 3.1, DENV2 CPE rescue -1.9, F508del corr 0.1, Cneo AK release 0.5 and C2C12 statin -55.2.
For Cc1ccc(C=C2SC(=S)N(CCCC(=O)Nc3cccc(C(=O)O)c3)C2=O)cc1 the results were ERp5 inh -1.5, DENV2 CPE rescue -2.9, F508del corr -2.4, Cneo AK release -0.3, PDI inh -3.0 and C2C12 statin 3.1.
